Screens deposited in PubChem BioAssay by SRMLSC.
The entries come from a sample that favours hits as a whole.
H69AR inhibit: blocks growth of human H69AR lung tumor cells; H69AR lung tumor viability, ATP luminescence, 72 h; stronger effect = lower value; viability, % at 10 µM; 85,000 compounds, 6% hits;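 active = viability at or below 40%; inactive = viability above 40%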;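 note: multidrug resistant small cell line overexpressing MRP-1 efflux transporter; 100% = mean luminescence of untreated control wells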
Fibroblast inh: blocks proliferation of human lung fibroblasts | AID 719 | LL 47 human lung fibroblast viability, ATP luminescence; stronger effect = lower value | viability, % at 10 µM | 85,000 compounds, 1.1% hits;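 active = viability at or below 50% in the single dose screen; inactive = viability above 50%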;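 note: compound exposure lasted 72 h before the ATP readout; 100% = median luminescence of untreated cell-only wells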
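Times – overnight cell rest, 72 h compound treatment at 37 °C · Test system – human lung fibroblast line LL 47, low passage · Amount – 1,150 cells in each well · Controls – cell-only wells, no compound · Doses – 0.1% DMSO in all compound wells · Measured by – CellTiter-Glo luminescence · Buffer or medium – IMEM plus 15% FBS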
bCat KO growth: beta-catenin-lacking colon tumor cell growth suppression | HCT116 beta-catenin knockout viability, CellTiter-Glo, 60 h; stronger effect = lower value | viability, % at 10 µM | 140,000 compounds, 1.5% hits | AID 818;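 active = viability at or under a set limit, the compound median less 4 SD, cut at about 6% in these data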;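 note: 0% = Hyamine 1622 control at 20 µM and 100% = untreated cell control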
HCT116 PTEN-null: growth suppressors of cells with PTEN tumor suppressor deletion | viability, % at 10 µM | 140,000 compounds, 1.2% hits | AID 827 | HCT116 PTEN-null viability, CellTiter-Glo, 60 h; stronger effect = lower value;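 active = viability at or below a set limit, 4 SD under the median of all tested compounds, cut at about 3.7% in these data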;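 note: PTEN knockout HCT116 line with beta catenin targeted HCT116 as companion control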
HUVEC inhibit: human endothelial cell proliferation inhibition | HUVEC proliferation, CellTiter-Glo luminescence, 72 h; stronger effect = lower value | viability, % at 10 µM (by protocol) | 86,000 compounds, 1.1% hits | AID 648;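 active = viability at or below 30%; inactive = viability above 30%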;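 note: 100% = median luminescence of DMSO-only cell control wells on each plate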
The depositor's hits bear a star; . = not tested or not shown.

SMILES | H69AR inhibit | Fibroblast inh | bCat KO growth | HCT116 PTEN-null | HUVEC inhibit
CC1CCc2sc(C(=O)Nc3nnc(SCc4ccc(F)cc4)s3)cc2C1 (stereo not given) | 76.8 | 105.5 | 92.5 | 94.2 | 82.3
Cc1c(CN(C)CCc2ccccc2)c(=O)n(-c2ccccc2)n1C | 79.2 | 101.5 | 98.3 | 92.7 | 98.1
O=C(N/N=C\C=C\c1ccc2c(c1)OCO2)C1COc2ccccc2O1 (stereo not given) | . | . | 89.4 | 93.2 | .
CCCC1OC23CCCCC2C(C#N)(C(=N)O3)C1(C#N)C#N (stereo not given) | 21.6* | 73.5 | 106.3 | 101.3 | 83.1
C=CCn1c(SCC(=O)c2c(N)n(CCC)c(=O)n(C)c2=O)nc2sc(CC)cc2c1=O | 7.7* | 46.5* | 40.8 | 35.6 | 83.0
NC(=O)c1c(NC(=O)c2ccccc2)sc2c1CCc1ccccc1-2 | 25.6* | 67.5 | 80.3 | 58.3 | 80.2
COc1ccc2nc(Sc3c([N+](=O)[O-])nc(C)n3Cc3ccccc3)[nH]c2c1 | . | . | 4.6* | 1.7* | .
COc1cc([C@@H]2c3cc4c(cc3[C@H](O)[C@H]3COC(=O)[C@H]23)OCO4)cc(OC)c1OC | 36.0* | 52.5 | 14.8 | 13.4 | 45.9
O=C(NCCNC(=O)c1cc(OCC(F)(F)F)ccc1OCC(F)(F)F)Nc1ccc(Cl)cc1 | . | . | 5.4* | 9.7 | .
COCCN1CSC(=S)N(Cc2ccco2)C1 | 0.8* | 82.3 | 25.1 | 40.8 | 69.5
Cn1c(=O)c(C(=O)Nc2ccccn2)c(O)c2ccccc21 | 19.2* | 54.7 | 14.7 | 12.4 | 103.4
O=C(/C=C/c1cccc([N+](=O)[O-])c1)NCCN1CCOCC1 | . | . | 85.3 | 88.0 | .
COc1ccc(/C=N/NC(=O)C(=O)N2CCN(c3ccccc3OC)CC2)cc1 | . | . | 87.8 | 101.1 | .
COc1cc2c(cc1OC)C1(Nc3c-2c(Cc2ccccc2)nn3-c2ccccc2)C(=O)Nc2ccccc21 (stereo not given) | 25.7* | 85.3 | 95.9 | 87.1 | 53.3
CN1c2ccccc2C(C)(C)[C@]12C=Cc1cc(O)ccc1O2 | 8.6* | 87.6 | 29.6 | 30.5 | 49.5
CC1=CCC2C(=O)N(c3ccccc3OC(=O)c3ccccc3F)C(=O)C2C1 (stereo not given) | . | . | 90.3 | 92.8 | .
O=C(Nc1ccc2c(c1)OC1(CCCC1)O2)C1CC1 | 97.0 | 94.8 | 81.0 | 89.7 | 106.8
COc1ccc(Cn2c(C)c(C)c(C#N)c2NC(=O)Nc2cccc(Cl)c2)cc1 | 36.2* | 93.2 | 79.1 | 78.7 | 61.0
CNC(=O)[C@@]1(C)C=C[C@@H](Cc2ccccc2)N1C(=O)OC | . | . | 92.2 | 88.0 | .
Cc1ccc(Cn2c(=N)n(CC(O)COc3ccccc3)c3ccccc32)cc1 (stereo not given) | -0.1* | 22.1* | 0.5* | 0.5* | 2.7*
COc1ccccc1-c1cc(C(=O)Nc2cc(C)nn2-c2ccccc2)no1 | 27.1* | 67.6 | 36.0 | 25.8 | 65.9
O=C(NCc1ccco1)c1ccc(Cl)c(S(=O)(=O)N2CCc3ccccc32)c1 | . | . | 87.3 | 87.2 | .
CN1C(=O)C(O)(CC(=O)c2ccccc2O)c2cc(Br)ccc21 (stereo not given) | 20.3* | 77.4 | 30.3 | 22.1 | 55.0
C=CCn1c(O)c(N=NC(=S)Nc2cccc(C)c2)c2ccccc21 | 22.0* | 52.0 | 13.4 | 13.8 | 48.4
O=C(CCCn1nnc(-c2cccnc2)n1)c1ccc(F)cc1 | 94.0 | 105.7 | 100.2 | 100.5 | 105.8
SMILES | H69AR inhibit | Fibroblast inh | bCat KO growth | HCT116 PTEN-null | HUVEC inhibit
CCCN1Cc2cccc(C(=O)Nc3ccc(N4CCN(CC)CC4)cc3)c2C1=O | 22.2* | 103.2 | . | . | 84.0
CCCS(=O)(=O)N1CCC(C(=O)NCc2ccc(F)cc2)CC1 | . | . | 84.9 | 88.6 | .
Cc1cc(NC(=O)CN2CC(C)OC(C)C2)n(-c2nc3ccccc3s2)n1 (stereo not given) | 42.6 | 89.5 | 90.3 | 90.9 | 90.0
CC(C)OP(=O)(OC(C)C)C(NC(=O)c1ccc(Br)cc1)c1ccccc1 (stereo not given) | 28.3* | 94.4 | 68.3 | 51.5 | 77.7
O=C(CCc1nc(-c2ccccc2F)no1)Nc1ccc(Oc2ccccc2)cc1 | 29.5* | 60.3 | 8.9 | 15.1 | 32.3
Clc1ccc(-n2nnnc2-c2cnc(-c3ccncc3)nc2-c2cccs2)cc1 | 9.8* | 92.4 | 61.1 | 7.6 | 75.9
CCN1C(=O)C(O)(CC(=O)c2ccc3c(c2)OCCO3)c2ccccc21 (stereo not given) | 102.5 | 96.8 | 104.4 | 93.1 | 99.6
COc1ccc2c(Cl)c(C(=O)NCCCn3ccnc3)sc2c1 | 91.8 | 90.6 | 88.8 | 81.0 | 94.2
COC(=O)c1[nH]c2ccc(Br)cc2c1NC(=O)CN1CCCc2ccccc21 | 20.7* | 74.6 | 41.4 | 47.7 | 64.1
Cc1ccc(CNC(=O)CSCC(=O)O)cc1 | 96.4 | 98.6 | 99.7 | 95.0 | 94.0
COc1cc(/C=C2/CCC/C(=C\c3cc(O)c(OC)c(Cl)c3)C2=O)cc(Cl)c1O | . | . | 2.0* | 1.9* | .
Cc1cc(C)n(C(=O)c2ccc(S(=O)(=O)N3CCOCC3)cc2)n1 | 92.9 | 97.8 | 92.0 | 96.9 | 93.9
CCCCOc1ccc(-c2nc(=S)[nH][nH]2)cc1 | 19.1* | 106.2 | 101.1 | 103.8 | 80.1
CC1=CCC(C(=O)O)(C(=O)N/N=C/c2cccs2)C(c2ccc([N+](=O)[O-])cc2)C1 (stereo not given) | 103.2 | 101.8 | 105.1 | 85.2 | 104.5
Oc1ccccc1-c1nc(NCCN2CCOCC2)c2ccccc2n1 | 12.0* | 80.1 | 52.4 | 45.3 | 38.4
CC(=O)c1ccc(S(=O)c2ccccc2)cc1 (stereo not given) | . | . | 98.7 | 88.1 | .
CCOC(=O)C1=C(c2ccccc2)O/C(=C(/C#N)C(F)(F)F)S1 | 1.7* | 2.5* | 7.7 | 7.3 | 10.2*
CCc1c(C)nc2ncnn2c1NCCc1ccc(OC)cc1 | 12.6* | 68.0 | 15.4 | 14.8 | 79.6
COc1ccc2cc(CN(C(=O)Nc3ccccc3OC)C3CCCC3)c(=O)[nH]c2c1 | 24.7* | 88.8 | 48.1 | 42.4 | 70.8
COc1ccc(N2CCN(C(CNS(=O)(=O)c3cc(F)ccc3F)c3cccnc3)CC2)cc1 (stereo not given) | 88.5 | 97.4 | 92.5 | 95.8 | 105.3
OCCN(Cc1ccccc1)Cc1ccc(Cl)cc1Cl | 91.1 | 95.0 | 83.3 | 69.4 | 104.7
O=C1c2ccccc2-c2onc3ccc(NCc4ccco4)c1c23 | 34.1* | 87.0 | 53.9 | 49.8 | 53.8
Cc1c(C(=O)OCCOC(C)C)[nH]c2c1C(=O)CC(c1ccco1)C2 (stereo not given) | 41.5 | 63.7 | 11.8 | 13.0 | 57.4
CCOc1ccc(C(=O)Nc2ccc(NC(=O)c3ccco3)c(Cl)c2)cc1Br | . | . | 69.5 | 52.5 | .
O=C(CSc1ccc2ccccc2c1)Nc1nc2ccccc2[nH]1 | . | . | 94.4 | 101.1 | .
Cc1nc2c(cnn2-c2ccc(Cl)cc2)c(=O)n1-c1ccc2c(c1)OCCO2 | 70.2 | 101.6 | . | . | 91.0
CN1CCN(Cc2cc(COCc3ccccc3)c3cccnc3c2O)CC1 | 1.8* | 2.8* | 1.1* | 0.8* | 70.8
CN(Cc1ccccc1)C(=O)CCSc1nc(-c2ccc3c(c2)OCO3)cc(C(F)(F)F)n1 | 76.7 | 104.6 | 69.0 | 62.3 | 95.1
